Values after ≈ are worked out from the molar mass of the structure shown. Active and inactive are the calls of the source. The calls are words filed in the database; no cut-off is given here.
Experiments:
[1] = tested on: Staphylococcus aureus; assay: Antibacterial activity against methicillin-resistant Staphylococcus aureus N315 after 24 hrs by two-fold serial dilution assay; format: functional
[2] = tested on: Bacillus subtilis; assay: Antibacterial activity against Bacillus subtilis after 24 hrs by two-fold serial dilution assay; format: functional
In short: (§1)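 Twofold serial broth dilution following NCCLS guidance, with Chloromycin, Norfloxacin and Fluconazole as positive controls. MIC in μM is the lowest concentration giving complete inhibition of visible bacterial or fungal growth.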

[3] = tested on: Micrococcus luteus; assay: Antibacterial activity against Micrococcus luteus ATCC 4698 after 24 hrs by two-fold serial dilution assay; format: functional, NCTC 2665; in short: as §1
[4] = tested on: Staphylococcus aureus; assay: Antibacterial activity against Staphylococcus aureus ATCC 25923 after 24 hrs by two-fold serial dilution assay; format: functional; in short: as §1
[5] = tested on: Escherichia coli; assay: Antibacterial activity against Escherichia coli JM109 after 24 hrs by two-fold serial dilution assay; format: functional; in short: as §1
[6] = tested on: Escherichia coli; assay: Antibacterial activity against Escherichia coli DH52 after 24 hrs by two-fold serial dilution assay; format: functional; in short: as §1
[7] = tested on: Shigella dysenteriae; assay: Antibacterial activity against Shigella dysenteriae after 24 hrs by two-fold serial dilution assay; format: functional
[8] = tested on: Pseudomonas aeruginosa; assay: Antibacterial activity against Pseudomonas aeruginosa after 24 hrs by two-fold serial dilution assay; format: functional; in short: as §1
[9] = tested on: Salmonella typhi; assay: Antibacterial activity against Bacillus typhi after 24 hrs by two-fold serial dilution assay; format: functional, Salmonella enterica subsp. enterica serovar Typhi
[10] = tested on: Proteus vulgaris; assay: Antibacterial activity against Bacillus proteus ATCC 13315 after 24 hrs by two-fold serial dilution assay; format: functional; in short: as §1
[11] = tested on: Pichia norvegensis; assay: Antifungal activity against Candida mycoderma after 24 hrs by two-fold serial dilution assay; format: functional; in short: as §1
[12] = tested on: Cyberlindnera jadinii; assay: Antifungal activity against Candida utilis after 24 hrs by two-fold serial dilution assay; format: functional; in short: as §1
[13] = tested on: Saccharomyces cerevisiae; assay: Antifungal activity against Saccharomyces cerevisiae after 24 hrs by two-fold serial dilution assay; format: functional; in short: as §1
[14] = tested on: Aspergillus flavus; assay: Antifungal activity against Aspergillus flavus after 24 hrs by two-fold serial dilution assay; format: functional; in short: as §1
[15] = tested on: Candida albicans; assay: Antifungal activity against Candida albicans ATCC 76615 after 24 hrs by two-fold serial dilution assay; format: functional; in short: as §1
[16] = tested on: Staphylococcus aureus; assay: Antibacterial activity against methicillin-resistant Staphylococcus aureus N315 after 15 serial passages by two-fold serial dilution assay; format: functional
In short: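 Resistance-development test in MRSA. Cultures were propagated with fresh medium and serially diluted test agent, and the MIC was redetermined every 24 h. Parallel cultures were exposed to 2-fold dilutions of Chloromycin and Norfloxacin as positive controls. MIC was the lowest concentration giving complete growth inhibition.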

[17] = Binding affinity to DNA (unknown origin) assessed as hyperchromic effect up to 1.4 x 10^-5mol/L by UV-Visible absorption spectroscopy
In short: (§2)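 Calf thymus DNA is held at a fixed concentration, quantified by A260 (ε260 = 6600 L mol⁻¹ cm⁻¹, per phosphate) and checked for A260/A280 > 1.8. It is titrated with increasing compound in Tris-HCl pH 7.4 at 290 K. UV-vis spectra are recorded, following absorbance at 260 nm. The binding constant K is derived from a linear fit (R, SD reported).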

[18] = Binding affinity to DNA (unknown origin) by UV-Visible absorption spectroscopy; in short: as §2
[19] = species: Bos taurus; assay: Inhibition of neutral red binding to calf thymus DNA up to 1.4 x 10^-5mol/L by UV-Visible absorption spectroscopy
[20] = species: Bos taurus; assay: Induction of calf thymus DNA intercalation assessed as protection of compound quenching from iodide ion by fluorescence assay (reference value: 104.52 L/mol)
[21] = tested on: Escherichia coli; assay: Induction of Escherichia coli pBR322 DNA cleavage assessed as conversion of covalently closed circular DNA to open circular form and linear form of DNA by agarose gel electrophoresis method
In short: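 Supercoiled pBR322 plasmid is incubated with compound at 25, 50 and 75 μM alongside a DNA-only control at 37 °C, pH 7.0. Products are resolved by gel electrophoresis, scoring conversion of Form I to Form II (nicked) and Form III (linear).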

[22] = Staphylococcus aureus, N315, 24 h, read-out: MIC
[23] = Bacillus subtilis, 24 h, read-out: MIC
[24] = Micrococcus luteus, NCTC 2665, 24 h, read-out: MIC
[25] = Staphylococcus aureus, ATCC 25923, 24 h, read-out: MIC
[26] = Escherichia coli, JM109, 24 h, read-out: MIC
[27] = Escherichia coli, DH52, 24 h, read-out: MIC
[28] = Shigella dysenteriae, 24 h, read-out: MIC
[29] = Pseudomonas aeruginosa, 24 h, read-out: MIC
[30] = Salmonella enterica, 24 h, read-out: MIC
[31] = Proteus vulgaris, ATCC 13315, 24 h, read-out: MIC
[32] = Pichia norvegensis, 24 h, read-out: MIC
[33] = Williopsis jadinii, 24 h, read-out: MIC
[34] = Saccharomyces cerevisiae, 24 h, read-out: MIC
[35] = Aspergillus flavus, 24 h, read-out: MIC
[36] = Candida albicans, ATCC 76615, 24 h, read-out: MIC

| SMILES | MIC [1, 22] [µM] | MIC [2, 23] [µM] | MIC [3, 24] [µM] | MIC [4, 25] [µM] | MIC [5, 26] [µM] | MIC [6, 27] [µM] | MIC [7, 28] [µM] | MIC [8, 29] [µM] | MIC [9, 30] [µM] | MIC [10, 31] [µM] | MIC [11, 32] [µM] | MIC [12, 33] [µM] | MIC [13, 34] [µM] | MIC [14, 35] [µM] | MIC [15, 36] [µM] | other results |
| --- | --- | --- | --- | --- | --- | --- | --- | --- | --- | --- | --- | --- | --- | --- | --- | --- |
| COc1cc(-c2nc3cc(Cl)ccc3[nH]2)c2c(c1O)CN1CCc3cc4c(cc3C1C2)OCO4 (stereo unspecified) | 1080 (≈ 512 µg/mL) | 717 (≈ 341 µg/mL) | 896 (≈ 427 µg/mL) | 1080 (≈ 512 µg/mL) | 896 (≈ 427 µg/mL) | 896 (≈ 427 µg/mL) | 1080 (≈ 512 µg/mL) | 359 (≈ 171 µg/mL) | 448 (≈ 213 µg/mL) | 896 (≈ 427 µg/mL) | 896 (≈ 427 µg/mL) | 717 (≈ 341 µg/mL) | 896 (≈ 427 µg/mL) | 1080 (≈ 512 µg/mL) | 896 (≈ 427 µg/mL) | – |
| COc1cc(-c2nc3ccccc3n2Cc2ccc(Cl)c(Cl)c2)c2c(c1O)CN1CCc3cc4c(cc3C1C2)OCO4 (stereo unspecified) | 22.2 (≈ 13.3 µg/mL) | 22.2 (≈ 13.3 µg/mL) | 107 (≈ 64 µg/mL) | 35.5 (≈ 21.3 µg/mL) | 44.4 (≈ 26.7 µg/mL) | 44.4 (≈ 26.7 µg/mL) | 44.4 (≈ 26.7 µg/mL) | 35.5 (≈ 21.3 µg/mL) | 53.3 (≈ 32 µg/mL) | 22.2 (≈ 13.3 µg/mL) | 53.3 (≈ 32 µg/mL) | 44.4 (≈ 26.7 µg/mL) | 26.6 (≈ 16 µg/mL) | 88.8 (≈ 53.3 µg/mL) | 44.4 (≈ 26.7 µg/mL) | – |
| COc1cc(-c2nc3ccccc3n2Cc2ccc(Cl)cc2)c2c(c1O)CN1CCc3cc4c(cc3C1C2)OCO4 (stereo unspecified) | – | – | – | – | – | – | – | – | – | – | – | – | – | – | – | MIC [1]: 18.9 µM (≈ 10.7 µg/mL); MIC [2]: 11.8 µM (≈ 6.68 µg/mL); MIC [3]: 28.3 µM (≈ 16 µg/mL); MIC [4]: 9.4 µM (≈ 5.32 µg/mL); MIC [5]: 37.7 µM (≈ 21.3 µg/mL); MIC [6]: 56.5 µM (≈ 32 µg/mL); MIC [7]: 18.9 µM (≈ 10.7 µg/mL); MIC [8]: 23.6 µM (≈ 13.4 µg/mL); MIC [9]: 9.4 µM (≈ 5.32 µg/mL); MIC [10]: 11.8 µM (≈ 6.68 µg/mL); MIC [11]: 14.1 µM (≈ 7.98 µg/mL); MIC [12]: 11.8 µM (≈ 6.68 µg/mL); MIC [13]: 14.1 µM (≈ 7.98 µg/mL); MIC [14]: 14.1 µM (≈ 7.98 µg/mL); MIC [15]: 23.6 µM (≈ 13.4 µg/mL) |
| COc1cc(-c2nc3cc(F)ccc3[nH]2)c2c(c1O)CN1CCc3cc4c(cc3C1C2)OCO4 (stereo unspecified) | 17.4 (≈ 7.99 µg/mL) | 4.4 (≈ 2.02 µg/mL) | 46.4 (≈ 21.3 µg/mL) | 58 (≈ 26.6 µg/mL) | 8.7 (≈ 4 µg/mL) | 23.2 (≈ 10.7 µg/mL) | 17.4 (≈ 7.99 µg/mL) | 11.6 (≈ 5.33 µg/mL) | 14.5 (≈ 6.66 µg/mL) | 69.6 (≈ 32 µg/mL) | 8.7 (≈ 4 µg/mL) | 14.5 (≈ 6.66 µg/mL) | 8.7 (≈ 4 µg/mL) | 58 (≈ 26.6 µg/mL) | 58 (≈ 26.6 µg/mL) | Activity [16]: Active; Activity [17]: Active; K [18]: 2.87 ×10⁴ L/mol; inhibition [19]: Active; KSV [20]: 87.7 L/mol; Activity [21]: Dose-dependent effect |
